Results as given in ChEMBL document CHEMBL3525985, “Regiospecificity and stereospecificity of human UDP-glucuronosyltransferases in the glucuronidation of estriol, 16-epiestriol, 17-epiestriol, and 13-epiestradiol” (Drug Metab Dispos, 2013).

Tests used:
Type in all cases: ADME
[1] = biological target: T1, UDP-glucuronosyltransferase 2B17 (Homo sapiens, UniProt O75795); experiment: Drug metabolism assessed as recombinant human C-terminal His-tagged UGT2B17-mediated estriol-17-glucuronide formation after 15 to 60 mins by Michaelis-Menten equation analysis in presence of UDPGA; conditions: recombinant enzyme
T1 sequence (O75795 whole entry): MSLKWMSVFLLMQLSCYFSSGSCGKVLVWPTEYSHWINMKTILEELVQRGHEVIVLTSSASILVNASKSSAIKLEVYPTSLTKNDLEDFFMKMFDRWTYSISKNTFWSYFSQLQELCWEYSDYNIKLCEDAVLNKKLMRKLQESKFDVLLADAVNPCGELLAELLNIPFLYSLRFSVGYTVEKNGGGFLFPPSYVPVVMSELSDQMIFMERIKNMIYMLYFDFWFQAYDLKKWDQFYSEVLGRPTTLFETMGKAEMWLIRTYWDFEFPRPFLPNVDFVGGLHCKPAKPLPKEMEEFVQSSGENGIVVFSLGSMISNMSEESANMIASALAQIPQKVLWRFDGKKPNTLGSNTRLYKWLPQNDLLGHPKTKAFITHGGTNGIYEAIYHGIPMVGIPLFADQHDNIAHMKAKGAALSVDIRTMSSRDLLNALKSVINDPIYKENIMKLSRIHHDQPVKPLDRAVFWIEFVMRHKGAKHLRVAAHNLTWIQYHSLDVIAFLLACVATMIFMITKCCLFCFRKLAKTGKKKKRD

[2] = biological target: T2, UDP-glucuronosyltransferase 2B7 (Homo sapiens, UniProt P16662); experiment: Drug metabolism assessed as recombinant human C-terminal His-tagged UGT2B7-mediated estriol-16-glucuronide formation after 15 to 60 mins by Michaelis-Menten equation analysis in presence of UDPGA; conditions: recombinant enzyme
T2 sequence (P16662 whole entry): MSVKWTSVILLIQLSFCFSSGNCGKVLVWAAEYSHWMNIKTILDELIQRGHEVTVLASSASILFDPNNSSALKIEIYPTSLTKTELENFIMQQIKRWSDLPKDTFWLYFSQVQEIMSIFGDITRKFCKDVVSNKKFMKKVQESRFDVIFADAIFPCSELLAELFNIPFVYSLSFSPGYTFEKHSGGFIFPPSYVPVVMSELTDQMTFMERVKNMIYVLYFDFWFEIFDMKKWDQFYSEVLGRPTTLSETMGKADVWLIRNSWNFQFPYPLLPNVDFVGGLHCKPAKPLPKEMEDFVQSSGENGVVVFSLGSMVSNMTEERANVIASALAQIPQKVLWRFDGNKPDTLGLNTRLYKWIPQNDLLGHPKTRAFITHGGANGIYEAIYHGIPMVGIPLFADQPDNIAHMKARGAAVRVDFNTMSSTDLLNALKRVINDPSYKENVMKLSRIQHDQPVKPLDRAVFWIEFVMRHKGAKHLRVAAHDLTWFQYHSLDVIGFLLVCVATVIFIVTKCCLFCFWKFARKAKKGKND
In short: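 Kinetics with His-tagged UGT-enriched insect-cell membranes (5 or 50 µg): aglycone 0.2–300 µM in 10% DMSO, 5 mM UDPGA, 10 mM MgCl₂, 50 mM phosphate pH 7.4, 15–60 min at 37°C. Substrate consumption kept at or below 10%. Glucuronides quantified by HPLC in triplicate, rates normalized to expression, and data fitted to Michaelis-Menten.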

[3] = biological target: T1, UDP-glucuronosyltransferase 2B17; experiment: Drug metabolism assessed as recombinant human C-terminal His-tagged UGT2B17-mediated estradiol-17-glucuronide formation at 200 uM after 15 to 60 mins by HPLC analysis in presence of UDPGA; conditions: recombinant enzyme
In short: (§1)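 Screening at a single substrate concentration of 200 μM, in triplicate. The reaction used 5 or 50 µg of UGT-enriched insect cell membranes in 50 mM phosphate pH 7.4 with 10 mM MgCl₂ and 5 mM UDPGA, 10% final DMSO. Incubation was 15–60 min at 37°C. Perchloric acid stopped the reaction and supernatants were analysed by HPLC. Controls lacked UDPGA. Rates were normalized to relative UGT expression level.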

[4] = biological target: UDP-glucuronosyltransferase 1A10 (Homo sapiens, UniProt Q9HAW8, F93G); experiment: Drug metabolism assessed as human UGT1A10 F93G mutant-mediated estradiol-3-glucuronide formation at 200 uM after 15 to 60 mins by HPLC analysis in presence of UDPGA; in short: as §1
[5] = biological target: T1, UDP-glucuronosyltransferase 2B17; experiment: Drug metabolism assessed as recombinant human C-terminal His-tagged UGT2B17-mediated 16-epiestriol-16-glucuronide formation after 15 to 60 mins by Michaelis-Menten equation analysis in presence of UDPGA; conditions: recombinant enzyme
[6] = test system: Liver microsome; experiment: Drug metabolism in human liver microsomes assessed as 17-epiestriol-16-glucuronide formation after 15 to 60 mins by Michaelis-Menten equation analysis in presence of UDPGA
In short: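 Pooled human liver microsomes (30 donors), 0.5 or 10 µg, with alamethicin at 5% of total protein. Incubated with 50 mM phosphate pH 7.4, 10 mM MgCl₂, 5 mM UDPGA and 10% DMSO for 15–60 min at 37°C. Each glucuronide regioisomer quantified by HPLC, in triplicate, with substrate consumption at or below 10%.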

Sequence of UDP-glucuronosyltransferase 1A10 (Q9HAW8 26-530 F93G limits assumed): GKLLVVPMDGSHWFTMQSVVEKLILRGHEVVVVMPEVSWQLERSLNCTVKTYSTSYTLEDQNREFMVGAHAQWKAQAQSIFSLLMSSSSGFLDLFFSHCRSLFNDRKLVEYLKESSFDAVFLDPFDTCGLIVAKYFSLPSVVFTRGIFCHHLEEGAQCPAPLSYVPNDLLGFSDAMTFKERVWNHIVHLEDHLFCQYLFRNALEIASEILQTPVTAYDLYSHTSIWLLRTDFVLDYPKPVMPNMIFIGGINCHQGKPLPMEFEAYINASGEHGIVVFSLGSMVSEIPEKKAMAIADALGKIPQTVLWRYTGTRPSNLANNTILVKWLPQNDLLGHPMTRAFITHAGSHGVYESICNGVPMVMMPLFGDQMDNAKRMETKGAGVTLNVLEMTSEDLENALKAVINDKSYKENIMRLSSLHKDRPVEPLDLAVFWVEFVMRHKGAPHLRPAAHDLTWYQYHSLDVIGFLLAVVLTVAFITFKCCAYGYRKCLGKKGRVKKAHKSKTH

C[C@]12CC[C@@H]3c4ccc(O)cc4CC[C@H]3[C@@H]1C[C@@H](O)[C@@H]2O [ESTRIOL]
Drug metabolism [1]: 4 pmol/min/mg | Drug metabolism [2]: 1200 pmol/min/mg

C[C@]12CC[C@@H]3c4ccc(O)cc4CC[C@H]3[C@@H]1CC[C@@H]2O [ESTRADIOL]
Drug metabolism [3]: metabolite_detected | Drug metabolism [4]: metabolite_detected

C[C@]12CC[C@@H]3c4ccc(O)cc4CC[C@H]3[C@@H]1C[C@H](O)[C@@H]2O [EPIESTRIOL]
Drug metabolism [5]: 5 pmol/min/mg

C[C@]12CC[C@@H]3c4ccc(O)cc4CC[C@H]3[C@@H]1C[C@@H](O)[C@H]2O
Km [6]: 7.8 µM | Vmax [6]: 128 pmol/min/mg
